# Key:
# [1] = Percentage unbound in mouse plasma; assay type: ADME, cell-free
# [2] = molecular target: T1, Prostaglandin D2 receptor 2 (Homo sapiens, UniProt Q9Y5Y4); assay: Displacement of [3H]PGD2 from human CRTH2 expressed in chinese hamster CHO cells by liquid scintillation counting; assay type: cell-based
# T1 sequence (Q9Y5Y4 whole entry): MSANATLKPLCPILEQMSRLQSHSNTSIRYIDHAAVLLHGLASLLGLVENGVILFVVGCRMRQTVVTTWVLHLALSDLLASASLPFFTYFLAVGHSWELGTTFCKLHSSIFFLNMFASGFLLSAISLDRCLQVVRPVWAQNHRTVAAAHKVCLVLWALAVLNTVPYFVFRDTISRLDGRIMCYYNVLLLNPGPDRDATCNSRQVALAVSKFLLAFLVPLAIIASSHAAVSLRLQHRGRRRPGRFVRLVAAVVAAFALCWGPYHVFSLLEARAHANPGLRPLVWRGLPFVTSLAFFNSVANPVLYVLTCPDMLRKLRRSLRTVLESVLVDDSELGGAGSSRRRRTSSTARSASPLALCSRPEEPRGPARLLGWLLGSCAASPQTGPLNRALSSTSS
# How it was run: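 Scintillation proximity competition assay: 2–5 μg human CRTH2 cell membranes, 1.5 nM [3H]PGD2, WGA-SPA beads, 10 mM HEPES/KOH pH 7.4, 10 mM MnCl2, protease inhibitors, 1% DMSO; 90 min, room temperature, shaking. Nonspecific binding defined with 1 μM PGD2. Ki by Cheng–Prusoff, mean of ≥3 independent dose–response experiments.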
# [3] = Intrinsic clearance in rat liver microsomes assessed per mg of protein at 1 uM by LC/MS/MS analysis; assay type: ADME, Microsome
# [4] = AUC in BALB/c mouse at 5 mg/kg, po by LC/MS/MS analysis; assay type: ADME, organism-based; design: dose 5 mg/kg, route oral; settings: plasma
# [5] = Clearance in BALB/c mouse at 5 mg/kg, po by LC/MS/MS analysis; assay type: ADME, organism-based; design: dose 5 mg/kg, route oral; settings: in vivo
# [6] = molecular target: T1, Prostaglandin D2 receptor 2; assay: Antagonist activity human CRTH2 expressed in chinese hamster CHO cells assessed as inhibition of PGD2-induced [35S]GTPgamma binding by liquid scintillation counting; assay type: functional, cell-based
# How it was run: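 10 μg human CRTH2 membranes in 20 mM HEPES/KOH pH 7.4, 10 mM MgCl2, 10 μg/mL saponin, 3 μM GDP, 150 mM NaCl, 2% DMSO, 30 °C. Preincubated 10 min, then 0.15 nM [35S]GTPγS for 30 min; stopped by centrifugation. Antagonism tested against 80 nM PGD2. Nonspecific binding with 10 μM GTPγS. Run without BSA.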
# [7] = test system: Mus musculus; assay: Antiinflammatory activity in BALB/c mouse contact hypersensitivity model assessed as inhibition of FITC-mediated ear swelling at 10 mg/kg, po administered 1 hr prior to and 7 hrs after the FITC-challenge measured 24 hrs after final dose; assay type: functional
# How it was run: (§1)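 Female 9-week-old BALB/c mice sensitized on days 0 and 1 with 0.5% FITC in acetone/dibutyl phthalate (sham group: vehicle only). Right ear challenged on day 6 with 0.5% FITC. Compound given by oral gavage 1 h before and 7 h after challenge. Ear thickness measured before and 24 h after challenge. Reported as mean % inhibition ± SEM.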
# [8] = molecular target: T1, Prostaglandin D2 receptor 2; assay: Antagonist activity at human CRTH2 expressed in human CHO cells by cellular dielectric spectroscopy
# [9] = molecular target: T2, Prostaglandin D2 receptor 2 (Mus musculus, UniProt Q9Z2J6); assay: Displacement of [3H]PGD2 from mouse CRTH2 expressed in human HEK cells by liquid scintillation counting; assay type: cell-based, HEK293
# T2 sequence (Q9Z2J6 whole entry): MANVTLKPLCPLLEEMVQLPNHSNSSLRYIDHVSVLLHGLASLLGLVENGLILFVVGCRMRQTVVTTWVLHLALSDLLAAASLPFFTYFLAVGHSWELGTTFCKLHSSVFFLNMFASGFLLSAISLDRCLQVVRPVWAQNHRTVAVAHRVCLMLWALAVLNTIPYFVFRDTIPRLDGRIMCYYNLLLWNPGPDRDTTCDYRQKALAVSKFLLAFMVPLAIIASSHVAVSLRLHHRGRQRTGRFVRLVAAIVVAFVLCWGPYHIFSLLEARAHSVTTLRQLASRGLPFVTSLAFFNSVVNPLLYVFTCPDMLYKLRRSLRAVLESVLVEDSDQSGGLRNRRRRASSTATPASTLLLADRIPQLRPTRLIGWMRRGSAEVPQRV
# How it was run: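 Mouse CRTH2 cDNA stably expressed in HEK293(EBNA) cells (hygromycin-selected) and membranes made by nitrogen cavitation. SPA competition uses 2–5 μg membranes, 1.5 nM [3H]PGD2, HEPES/KOH pH 7.4 with 10 mM MnCl2, 1% DMSO, 90 min at room temperature. Nonspecific binding defined with 1 μM PGD2. Ki by Cheng–Prusoff, ≥3 independent experiments.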
# [10] = Apparent permeability across human Caco2 cells at 1 uM after 2 hrs by LC/MS/MS analysis; assay type: ADME, cell-based; settings: Caco-2
# [11] = test system: Mus musculus; assay: Antiinflammatory activity in BALB/c mouse model assessed as inhibition of ovalbumin-induced eosinophil accumulation in bronchoalveolar lavage fluid at 30 mg/kg, po administered 1 hr prior to and 7 hrs after ovalbumin challenge for 3 days measured 8 hrs after final dose by cell counting; assay type: functional; settings: Lung
# How it was run: (§2)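 Compound given by oral gavage 1 h before and 7 h after each challenge. BAL taken 8 h after the last challenge. Total cells counted by hemocytometer; eosinophils counted on DiffQuik-stained cytospins. Reported as mean % inhibition ± SEM.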
# [12] = AUC in BALB/c mouse at 5 mg/kg, po; assay type: ADME, organism-based; design: dose 5 mg/kg, route oral; settings: plasma
# How it was run: (§3)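 Mouse PK after a 5 mg/kg oral dose.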
# [13] = test system: Mus musculus; assay: Antiinflammatory activity in BALB/c mouse model assessed as inhibition of ovalbumin-induced eosinophil accumulation in bronchoalveolar lavage fluid at 10 mg/kg, po administered 1 hr prior to and 7 hrs after ovalbumin challenge for 3 days measured 8 hrs after final dose by cell counting; assay type: functional; settings: Lung; how it was run: as §2
# [14] = test system: Mus musculus; assay: Antiinflammatory activity in BALB/c mouse contact hypersensitivity model assessed as inhibition of FITC-mediated ear swelling at 30 mg/kg, po administered 1 hr prior to and 7 hrs after the FITC-challenge measured 24 hrs after final dose; assay type: functional; how it was run: as §1
# [15] = Half life in BALB/c mouse at 1 mg/kg, iv by LC/MS/MS analysis; assay type: ADME, organism-based; design: dose 1 mg/kg, route intravenous; settings: in vivo
# [16] = test system: Mus musculus; assay: Antiinflammatory activity in BALB/c mouse model assessed as inhibition of ovalbumin-induced eosinophil accumulation in bronchoalveolar lavage fluid at 3 mg/kg, po administered 1 hr prior to and 7 hrs after ovalbumin challenge for 3 days measured 8 hrs after final dose by cell counting; assay type: functional; settings: Lung; how it was run: as §2
# [17] = test system: Mus musculus; assay: Antiinflammatory activity in BALB/c mouse contact hypersensitivity model assessed as inhibition of FITC-mediated ear swelling at 3 mg/kg, po administered 1 hr prior to and 7 hrs after the FITC-challenge measured 24 hrs after final dose; assay type: functional; how it was run: as §1
# [18] = Percentage unbound in human plasma; assay type: ADME, cell-free
# [19] = Half life in BALB/c mouse at 5 mg/kg, po by LC/MS/MS analysis; assay type: ADME, organism-based; design: dose 5 mg/kg, route oral; settings: in vivo
# [20] = Intrinsic clearance in human liver microsomes assessed per mg of protein at 1 uM by LC/MS/MS analysis; assay type: ADME, Microsome
# [21] = Percentage unbound in rat plasma; assay type: ADME, cell-free
# [22] = Oral bioavailability in BALB/c mouse at 5 mg/kg by LC/MS/MS analysis; assay type: ADME, organism-based; settings: in vivo; how it was run: as §3
# [23] = molecular target: T3, Prostaglandin D2 receptor 2 (Homo sapiens) (UniProt Q9Y5Y4); assay: Partial agonist activity at human CRTH2 expressed in chinese hamster CHO cells by cellular dielectric spectroscopy relative to PGD2; assay type: functional, cell-based
# T3 sequence (whole entry): T1 sequence (Q9Y5Y4 whole entry)
# How it was run: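 CHO-CRTH2 cells seeded at 100000/well, grown 24 h at 37 °C, washed into HBSS/10 mM HEPES pH 7.4 with 1% DMSO; impedance recorded. Agonism: compound alone, 25 min read. Antagonism: PGD2 at EC80 added to cell–compound mixture, 25 min read. Run with 0.1% BSA.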
fraction unbound [1],Ki [2],microsomal CLint at 1 µM [3],CL/F [5],AUC [12],fraction unbound [18],microsomal CLint at 1 µM [20],fraction unbound [21],Emax [23],SMILES,other results
0.007,3.4 nM,< 10 µL/min/mg,6.67 mL/min/kg,6140 ng·h/mL,0.01,12 µL/min/mg,0.004,–,CCCS(=O)(=O)c1ccc(F)c(C#Cc2cc(Cl)ccc2OCC(=O)O)c1,"AUC [4]: 6140 ng·h/mL; IC50 [6]: 8 nM; inhibition in vivo at 10 mg/kg [7]: 54%; IC50 [8]: 28 nM; Ki [9]: 0.37 nM; Papp at 2 h, 1 µM [10]: 10.8 ×10⁻⁶ cm/s; inhibition in vivo at 30 mg/kg [11]: 55%; inhibition in vivo at 10 mg/kg [13]: 27%; inhibition in vivo at 30 mg/kg [14]: 48%; half-life [15]: 2 h; inhibition in vivo at 3 mg/kg [16]: 19%; inhibition in vivo at 3 mg/kg [17]: 36%; half-life [19]: 1.9 h"
0.027,5 nM,18 µL/min/mg,23.3 mL/min/kg,1800 ng·h/mL,0.017,14 µL/min/mg,0.014,10%,Cc1ccc(S(C)(=O)=O)cc1C#Cc1cc(Cl)ccc1OCC(=O)O,bioavailability [22]: 49%
–,12 nM,–,–,–,–,–,–,60%,O=C(O)COc1ccc(C(F)(F)F)cc1C#Cc1ccccc1Cl,–

# From ChEMBL document CHEMBL1914440, “Discovery of potent, selective, and orally bioavailable alkynylphenoxyacetic acid CRTH2 (DP2) receptor antagonists for the treatment of allergic inflammatory diseases” (J Med Chem, 2011)
